Measurements from ChEMBL document CHEMBL1795239, “MAO inhibitory activity modulation: 3-Phenylcoumarins versus 3-benzoylcoumarins” (Bioorg Med Chem Lett, 2011).

Key:
[1] = target: T1, Amine oxidase [flavin-containing] A (Homo sapiens, UniProt P21397); experiment: Inhibition of human recombinant MAO-A using p-tyramine substrate at 100 uM by fluorometric method
T1 sequence (P21397 whole entry): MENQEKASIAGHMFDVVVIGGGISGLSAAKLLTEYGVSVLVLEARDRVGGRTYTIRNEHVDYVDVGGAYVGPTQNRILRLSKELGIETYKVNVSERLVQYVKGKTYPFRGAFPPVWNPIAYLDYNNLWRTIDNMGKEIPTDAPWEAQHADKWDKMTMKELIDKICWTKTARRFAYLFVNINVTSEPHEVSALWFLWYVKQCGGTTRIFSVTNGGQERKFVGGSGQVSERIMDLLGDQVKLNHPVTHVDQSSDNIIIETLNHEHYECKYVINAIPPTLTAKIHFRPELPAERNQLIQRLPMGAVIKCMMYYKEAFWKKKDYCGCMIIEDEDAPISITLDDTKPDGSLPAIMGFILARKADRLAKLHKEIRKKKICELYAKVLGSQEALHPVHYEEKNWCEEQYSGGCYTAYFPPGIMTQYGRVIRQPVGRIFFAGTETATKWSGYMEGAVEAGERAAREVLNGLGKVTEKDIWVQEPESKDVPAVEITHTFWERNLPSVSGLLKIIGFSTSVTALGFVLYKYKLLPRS
How it was run: (§1)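 Recombinant human MAO-A or MAO-B expressed in baculovirus-infected BTI insect cells. Enzyme amounts set so both isoforms give the same rate, 165 pmol p-tyramine/min. Assay run in 0.05 M sodium phosphate pH 7.4 at 37 °C with compounds at several concentrations, 200 Amplex Red, 1 U/mL horseradish peroxidase and 1 mM p-tyramine. Resorufin fluorescence (ex 545/em 590 nm) read over a linear 15 min window. Vehicle controls run alongside.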

[2] = target: T2, Amine oxidase [flavin-containing] B (Homo sapiens, UniProt P27338); experiment: Inhibition of human recombinant MAO-B using p-tyramine substrate by fluorometric method
T2 sequence (P27338 whole entry): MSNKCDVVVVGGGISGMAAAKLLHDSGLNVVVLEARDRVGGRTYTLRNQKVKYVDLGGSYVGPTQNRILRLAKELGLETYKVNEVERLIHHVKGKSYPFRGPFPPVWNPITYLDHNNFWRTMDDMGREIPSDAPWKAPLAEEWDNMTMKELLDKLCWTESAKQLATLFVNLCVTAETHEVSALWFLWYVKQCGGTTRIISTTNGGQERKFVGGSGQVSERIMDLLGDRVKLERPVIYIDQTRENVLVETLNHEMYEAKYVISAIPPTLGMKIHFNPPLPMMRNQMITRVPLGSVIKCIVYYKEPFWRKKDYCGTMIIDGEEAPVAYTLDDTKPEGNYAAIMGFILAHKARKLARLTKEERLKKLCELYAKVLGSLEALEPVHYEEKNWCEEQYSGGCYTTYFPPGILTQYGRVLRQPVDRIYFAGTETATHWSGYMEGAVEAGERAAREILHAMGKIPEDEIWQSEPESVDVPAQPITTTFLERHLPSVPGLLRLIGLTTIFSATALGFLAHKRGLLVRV

Homo sapiens = species: Homo sapiens; experiment: Selectivity index, ratio of IC50 for human recombinant MAO-A to human recombinant MAO-B
How it was run: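 MAO-B selectivity index is IC50(MAO-A)/IC50(MAO-B). Both IC50s come from the fluorimetric Amplex Red/peroxidase assay with 1 mM p-tyramine, using recombinant hMAO-A and hMAO-B from baculovirus-infected insect cells.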

[3] = target: T2, Amine oxidase [flavin-containing] B; experiment: Inhibition of human recombinant MAO-B using p-tyramine substrate at 100 uM by fluorometric method; conditions: for inhibition (INH): 100 µM; how it was run: as §1
[4] = target: T1, Amine oxidase [flavin-containing] A; experiment: Inhibition of human recombinant MAO-A using p-tyramine substrate by fluorometric method

Structure (SMILES) | inhibition (INH) [1] | IC50 [2] [µM] | Ratio IC50 (Homo sapiens) | inhibition (INH) [3] | IC50 [4] [µM] | inhibition at 100 µM [3] [%]
O=c1oc2c(O)cc(Br)cc2cc1-c1ccccc1 | Not Active | 30.9 | > 3.2 | – | – | –
COc1cc(Br)cc2cc(C(=O)c3ccccc3)c(=O)oc12 | Not Active | – | – | Not Active | – | –
O=C(c1ccccc1)c1cc2cc(Br)cc(O)c2oc1=O | – | 73.9 | 0.63 | – | 46.8 | –
O=c1oc2c(O)cc(Br)cc2cc1-c1ccc(O)cc1 | – | 16.9 | 1.2 | – | 20.7 | –
O=C(c1ccc(O)cc1)c1cc2cc(Br)cc(O)c2oc1=O | – | – | 0.19 | – | 19.2 | 45

More lines, now with the values ahead:

inhibition (INH) [1] | IC50 [2] [µM] | Ratio IC50 (Homo sapiens) | inhibition (INH) [3] | IC50 [4] [µM] | inhibition at 100 µM [3] [%] | Structure (SMILES)
Not Active | 0.00135 | > 74100 | – | – | – | COc1ccc(-c2cc3cc(Br)cc(OC)c3oc2=O)cc1
Not Active | – | – | Not Active | – | – | COc1ccc(C(=O)c2cc3cc(Br)cc(OC)c3oc2=O)cc1
Not Active | 0.0835 | > 1200 | – | – | – | COc1cc(Br)cc2cc(-c3ccccc3)c(=O)oc12
